Data set [1] has as its system MCF-10A. Kind of data set: Inhibition of MPC in human MCF-10A cells assessed as increase in cellular lactate production at 10 uM incubated for 24 to 30 hrs. Format: cell-based. To be noted: time 24-30 hrs. In a few lines: (§1)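 MCF10A cells were seeded in triplicate and treated the next day with analogue or an equal volume of DMSO for 24-30 h. Lactate in the culture medium was measured on a BioProfile Basic Analyzer. It was normalized to cell number and run time to give a rate (nmol lactate per million cells per hour), relative to DMSO. Statistics were one-way ANOVA with Dunnett's post-test against DMSO.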

In data set [2] the test system is Mus musculus. Kind of data set: Stimulation of hair growth in C57BL/6J mouse shaved at postnatal day 50 during telogen-phase of hair cycle at 20 uM dosed topically to shaved back skin every other day for 2 weeks. Format: functional, organism-based. In a few lines:
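Wild-type C57BL/6J mice were shaved at postnatal day 50. They were treated topically every other day with about 300 µl of compound at 20 µM, suspended in Transderma Plo Ultramax gel, for up to 3 weeks; vehicle served as control. Pigmentation and hair growth (anagen entry) were photographed weekly. Mice were housed under defined pathogen-free conditions.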

Data set [3] has as its system MCF-10A. The experiment in a line: Inhibition of MPC in human MCF-10A cells assessed as increase in cellular lactate production incubated for 24 to 30 hrs. Format: cell-based. To be noted: time 24-30 hrs. In a few lines:
as §1

Data set [4] concerns MCF-10A. Kind of data set: Toxicity in human MCF-10A cells assessed as reduction in cell viability incubated for 24 to 30 hrs. To be noted: time 24-30 hrs. Format: cell-based.
The nature of data set [5]: (§2) Inhibition of MPC in human MCF-10A cells assessed as reduction in oxygen consumption rate using pyruvate and malate and ADP. Format: cell-based. The method in brief:
(§3)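 A Seahorse XF Analyzer measured the respiration of permeabilized MCF10A cells, with 5 mM pyruvate and 0.5 mM malate as substrates plus ADP (state 3). Cells received half-log doses from 3 nM to 10 µM. OCR (fmol O2 per cell per min) was measured in duplicate and normalized to cell number. IC50 was fitted from the dose-response.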

Data set [6] concerns MCF-10A. The description is as §2. Format: cell-based. The method in brief:
as §3

Activity calls are given as the source filed them. Unless noted, no cut-off for these calls is given here.

As for `Cc1ccc(/C=C(\C#N)C(=O)O)cc1F`, in data set [1], the inhibition entry is “inactive”.
For `N#C/C(=C\c1cn(Cc2cc(C(F)(F)F)cc(C(F)(F)F)c2)c2cccc(F)c12)C(=O)O`, the inhibition entry in data set [1] was “Active”. For the same molecule, the outcome in data set [2] was Active.
As for `N#C/C(=C\c1cn(Cc2ccc(F)c(F)c2)c2cc(F)ccc12)C(=O)O`, the inhibition result in data set [1] is “Active”.
For the molecule `N#C/C(=C\c1cccc(C(F)(F)F)c1Cl)C(=O)O`, in data set [1], the inhibition entry is “inactive”.
Same read-out and setting: under `N#C/C(=C\c1cn(Cc2cc(C(F)(F)F)cc(C(F)(F)F)c2)c2c(OCc3ccccc3)cccc12)C(=O)O` stands “Active”; under `N#C/C(=C\c1cn(Cc2cc(C(F)(F)F)cc(C(F)(F)F)c2)c2c(Cl)cccc12)C(=O)O`, “inactive”.
`N#C/C(=C\c1cn(Cc2cc(C(F)(F)F)cc(C(F)(F)F)c2)c2cnccc12)C(=O)O`: the inhibition entry in data set [1] is “Active”.
Same read-out and setting: under `COc1ccccc1-n1cc(/C=C(\C#N)C(=O)O)c2ccccc21` stands “Active”; under `CCOC(=O)/C(C#N)=C/c1cn(Cc2cc(F)cc(F)c2)c2ccccc12`, “Active”.
Take `N#C/C(=C\c1cn(Cc2cc(F)cc(F)c2)c2ccccc12)C(=O)O`: the inhibition entry in data set [1] was “Active”.
On to `N#C/C(=C\c1cn(-c2ccccc2)c2ccccc12)C(=O)O`, for which the inhibition result in data set [1] was “Active”. Moreover, the inhibition entry in data set [3] was “Dose-dependent effect”.
Consider `CCOC(=O)/C(C#N)=C/c1cn(Cc2ccc(F)cc2)c2ccccc12`, for which the inhibition result in data set [1] is “Active”.
`N#C/C(=C\c1cn(Cc2cc(C(F)(F)F)cc(C(F)(F)F)c2)c2ccc(Cl)cc12)C(=O)O`: the inhibition result in data set [1] was “inactive”.
As for `N#C/C(=C\c1c[nH]c2ccccc12)C(=O)O`, the inhibition result in data set [1] is “inactive”.
The same measure, in the same setting: under `N#C/C(=C\c1cn(Cc2cc(C(F)(F)F)cc(C(F)(F)F)c2)c2cccnc12)C(=O)O` stands “Active”.
For `N#C/C(=C\c1cn(Cc2ccc(F)c(F)c2)c2ccccc12)C(=O)O`, the inhibition entry in data set [1] is “Active”.
Turning to `N#C/C(=C\c1cn(Cc2cc(F)cc(F)c2)c2ccc(F)cc12)C(=O)O`, the inhibition entry in data set [1] was “Active”.
Still for that read-out and setting: under `CCOC(=O)C(=Cc1cn(-c2ccccc2)c2ccccc12)C(=O)O` (mixture of isomers) stands “inactive”; under `CCOC(=O)/C(C#N)=C/c1cn(Cc2cc(C(F)(F)F)cc(C(F)(F)F)c2)c2ncccc12`, “Active”; under `N#C/C(=C\c1cn(Cc2cc(C(F)(F)F)cc(C(F)(F)F)c2)c2cccc(C#N)c12)C(=O)O`, “Active”.
Same read-out and setting: for `COC(=O)/C(C#N)=C/c1cn(Cc2cc(C(F)(F)F)cc(C(F)(F)F)c2)c2ccccc12` the value was “inactive”; for `CCOC(=O)/C(C#N)=C/c1cn(Cc2ccccc2)c2ccccc12`, “Active”.
Take `CCOP(=O)(OCC)/C(C#N)=C/c1cn(Cc2cc(C(F)(F)F)cc(C(F)(F)F)c2)c2ccccc12`: the inhibition result in data set [1] is “Active”.
The same measure, in the same setting: for `COc1ccc(-n2cc(/C=C(\C#N)C(=O)O)c3ccccc32)cc1` the value was “Active”; for `N#CC(C#N)=Cc1cn(-c2ccccc2)c2ccccc12`, “inactive”.
The same measure, in the same setting: for `N#C/C(=C\c1ccc(C(F)(F)F)cc1)C(=O)O` the value was “inactive”; for `COc1cccc2c1c(/C=C(\C#N)C(=O)O)cn2Cc1cc(C(F)(F)F)cc(C(F)(F)F)c1`, “Active”; for `N#C/C(=C\c1cc(C(F)(F)F)cc(C(F)(F)F)c1)C(=O)O`, “inactive”.
On the same count and under the same terms, for `N#C/C(=C\c1cn(Cc2cc(C(F)(F)F)cc(C(F)(F)F)c2)c2ccccc12)P(=O)(O)O` the value was “inactive”.
Turning to `N#C/C(=C\c1cn(Cc2cc(C(F)(F)F)cc(C(F)(F)F)c2)c2cc(OCc3ccccc3)ccc12)C(=O)O`, the inhibition entry in data set [1] is “inactive”.
Turning to `N#C/C(=C\c1cn(Cc2cc(C(F)(F)F)cc(C(F)(F)F)c2)c2ccccc12)C(=O)N1CCOCC1`, in data set [1], the inhibition result was “Active”. Further, the Activity result in data set [4] is “Toxic”.
On to `N#C/C(=C\c1ccccc1F)C(=O)O`, for which the inhibition result in data set [1] was “inactive”.
The same measure, in the same setting: under `N#C/C(=C\c1ccc(F)c(F)c1)C(=O)O` stands “inactive”; under `N#C/C(=C\c1cn(Cc2cc(F)cc(F)c2)c2cc(F)ccc12)C(=O)O`, “Active”; under `N#C/C(=C\c1cn(Cc2cc(C(F)(F)F)cc(C(F)(F)F)c2)c2cccc(C(=O)O)c12)C(=O)O`, “inactive”.
`CCOC(=O)/C(C#N)=C/c1cn(-c2ccccc2OC)c2ccccc12`: the inhibition entry in data set [1] was “Active”.
With `N#C/C(=C\c1cn(Cc2cc(C(F)(F)F)cc(C(F)(F)F)c2)c2ccccc12)C(N)=O`, the inhibition result in data set [1] was “Active”. Besides, the Activity entry in data set [4] was “Toxic”.
For `CCOC(=O)/C(C#N)=C/c1cn(C(=O)Cc2cc(C(F)(F)F)cc(C(F)(F)F)c2)c2ccccc12`, the inhibition result in data set [1] is “inactive”.
As for `CCOC(=O)/C(C#N)=C/c1cn(Cc2cc(C(F)(F)F)cc(C(F)(F)F)c2)c2ccccc12`, the inhibition result in data set [1] was “Active”.
Turning to `N#C/C(=C\c1cn(Cc2cc(C(F)(F)F)cc(C(F)(F)F)c2)c2c(F)cccc12)C(=O)O`, the inhibition result in data set [1] is “Active”.
Consider `CCOC(=O)/C(C#N)=C/c1cn(-c2ccccc2)c2ccccc12`, for which the inhibition entry in data set [1] is “inactive”.
On to `CC(C)(C)OC(=O)/C(C#N)=C/c1cn(Cc2cc(C(F)(F)F)cc(C(F)(F)F)c2)c2ccccc12`, for which, in data set [1], the inhibition entry was “inactive”.
Take `N#CC(Cc1cn(-c2ccccc2)c2ccccc12)C(=O)O` (stereo unspecified): in data set [1], the inhibition result was “inactive”.
Consider `N#C/C(=C\c1cn(Cc2cc(C(F)(F)F)cc(C(F)(F)F)c2)c2cccc(Cl)c12)C(=O)O`, for which the inhibition entry in data set [1] was “Active”. Moreover, the result in data set [2] was Active.
Take `N#C/C(=C\c1cn(Cc2cc(C(F)(F)F)cc(C(F)(F)F)c2)c2nccc(Br)c12)C(=O)O`: the inhibition entry in data set [1] is “Active”.
`CCOP(=O)(OCC)/C(C#N)=C/c1cn(Cc2cc(C(F)(F)F)cc(C(F)(F)F)c2)c2ncccc12`: in data set [1], the inhibition result was “Active”.
The same measure, in the same setting: under `N#C/C(=C\c1ccc(O)cc1)C(=O)O` stands “inactive”.
Same read-out and setting: for `N#C/C(=C\c1cn(Cc2ccc(F)cc2)c2ccccc12)C(=O)O` the value was “Active”; for `N#C/C(=C\c1cn(Cc2cc(C(F)(F)F)cc(C(F)(F)F)c2)c2cc(Cl)ccc12)C(=O)O`, “inactive”; for `N#C/C(=C\c1ccc(F)c(C(F)(F)F)c1)C(=O)O`, “inactive”.
Still for that read-out and setting: for `CCOC(=O)/C(C#N)=C/c1cn(Cc2cc(C(F)(F)F)cc(C(F)(F)F)c2)c2cccc(Br)c12` the value was “Active”.
With `N#C/C(=C\c1cn(Cc2cc(C(F)(F)F)cc(C(F)(F)F)c2)c2ccccc12)C(=O)O`, the inhibition result in data set [1] is “Active”. Moreover, in data set [5], the IC50 stood at 0.0166 µM. For the same molecule, in data set [2], the outcome was Active.
Regarding `N#C/C(=C\c1cn(Cc2ccccc2)c2ccccc12)C(=O)O`, the inhibition entry in data set [1] is “Active”.
On to `N#C/C(=C\c1cn(Cc2cc(C(F)(F)F)cc(C(F)(F)F)c2)c2cccc(OCc3ccccc3)c12)C(=O)O`, for which, in data set [1], the inhibition result was “inactive”.
On to `N#C/C(=C\c1ccccc1)C(=O)O`, for which, in data set [1], the inhibition result was “inactive”.
On the same count and under the same terms, for `N#C/C(=C\c1cn(Cc2ccc(F)c(F)c2)c2ccc(F)cc12)C(=O)O` the value was “Active”; for `CCOC(=O)/C(C#N)=C/c1cn(Cc2ccc(F)c(F)c2)c2ccccc12`, “Active”.
Take `N#C/C(=C\c1cn(Cc2cc(C(F)(F)F)cc(C(F)(F)F)c2)c2ncccc12)C(=O)O`: the inhibition entry in data set [1] and in data set [6] was “Active” in each case. Further, the IC50 in data set [5] turned out to be 0.0428 µM.
Turning to `N#C/C(=C\c1ccc(F)cc1F)C(=O)O`, the inhibition entry in data set [1] was “inactive”.
Turning to `N#C/C(=C\c1cn(Cc2cc(C(F)(F)F)cc(C(F)(F)F)c2)c2nccc(Cl)c12)C(=O)O`, in data set [1], the inhibition entry is “Active”.
In the case of `N#C/C(=C\c1cn(Cc2cc(C(F)(F)F)cc(C(F)(F)F)c2)c2cccc(Br)c12)C(=O)O`, in data set [1], the inhibition result is “Active”. Moreover, the result in data set [2] was Active.
As to `N#C/C(=C\c1ccc(F)cc1)C(=O)O`, in data set [1], the inhibition result was “inactive”.
`CCOC(=O)/C(C#N)=C/c1c[nH]c2ccccc12`: the inhibition result in data set [1] is “inactive”.
`CCOC(=O)/C(C#N)=C/c1cn(-c2ccc(OC)cc2)c2ccccc12`: the inhibition entry in data set [1] is “Active”.
As for `N#C/C(=C\c1cn(-c2ccccc2)c2cccc(Cl)c12)C(=O)O`, in data set [2], the result was Active.
Turning to `CCOC(=O)/C(C#N)=C/c1cn(Cc2cc(C(F)(F)F)cc(C(F)(F)F)c2)c2cccc(F)c12`, the inhibition entry in data set [1] is “Active”.

The values are drawn from ChEMBL document CHEMBL4706682, “Development of Novel Mitochondrial Pyruvate Carrier Inhibitors to Treat Hair Loss” (J Med Chem, 2021).
